pEC50, pIC50: −log10 of the molar value. Active and inactive are the calls of the source. The calls are words filed in the database; no cut-off is given here.
How the values were obtained:
[1] = Growth inhibition of hamster BHK21 cells at 100 nM after 48 hrs; format: cell-based, Mesocricetus auratus; settings: bhk-21, 48 h, 0.1 µM
How it was run: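 BHK-21 cells mock-infected and incubated with 100 nM compound for 48 h; cell morphology and growth examined by light microscopy.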

Tobacco mosaic virus [2] = assay: Reduction of coat protein sgRNA level in TMV U1 infected tobacco BY2 protoplast at 50 nM administered after 4 hrs postinfection; format: functional, organism-based
How it was run: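 BY-2 protoplasts infected with TMV supplemented with compound up to 50 nM; total RNA extracted by TRIzol 4 h after infection, and CP sgRNA, I₂ sgRNA and genomic RNA detected by Northern blot with CP gene probe, 28S rRNA as loading control.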

Sindbis virus [3] = assay: Decrease in 26S sgRNA level in Sindbis virus XJ160 infected BHK21 cells after 3 hrs postinfection; format: functional, organism-based; settings: BHK-21
How it was run: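 BHK-21 cells infected with SINV XJ-160 premixed with compound at MOI 10 in quadruplicate. Viral RNAs quantified at 3 hpi by Northern blot, with β-actin RNA as loading comparison.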

[4] = Selectivity index, ratio of CC50 for BHK21 cells to EC50 for Sindbis virus; format: toxicity, cell-based, BHK-21; settings: hamster, read-out: Ratio CC50/EC50
How it was run: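 SINV XJ-160 at 2 × 10⁵ pfu/ml was premixed with compound for 15 min. It was then adsorbed 1 h to BHK-21 cells, MOI 0.01, in quadruplicate. Cells were washed and kept in DMEM/5% FBS at 37°C. CC50 was 50% inhibition of uninfected BHK-21 proliferation. Index = CC50/EC50.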

[5] = system: Human immunodeficiency virus; assay: Antiviral activity against HIV in human H9 cells assessed as inhibition of virus-induced cytopathogenicity; format: functional, organism-based; settings: Human immunodeficiency virus 1, H9
How it was run: (§1)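 Cells seeded at 2 × 10⁵ per well 24 h before use (BHK-21 for GETV, H9 for HIV, CIK for Reovirus, 983A for adenovirus, Veto for measles virus). Infected at a dose giving 100% cytopathic effect at 3 dpi; virus premixed with compound at final 100, 50, 10, 3, 2, 1.5, 1, 0 nM. Infected and uninfected untreated controls on each plate.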

Tobacco mosaic virus [6] = assay: Inhibition of TMV U1 multiplication in tobacco BY2 protoplast at 40 nM assessed as inhibition of local lesions on Chenopodium quinoa leaves by local lesion assay after 3 days postinfection; format: functional; settings: U1, 72 h
How it was run: (§2)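 TMV premixed with compound at a range of concentrations used to inoculate tobacco BY-2 protoplasts; virus multiplication then assayed by counting local lesions on the local lesion host Chenopodium quinoa.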

Tobacco mosaic virus [7] = assay: Reduction of coat protein level in TMV U1 infected tobacco BY2 protoplast by ELISA; format: functional, organism-based
How it was run: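 BY-2 protoplasts inoculated with TMV pretreated with a range of compound concentrations; coat protein measured by ELISA, three repeats per concentration, mean ± SD.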

Tobacco mosaic virus [8] = assay: Inhibition of TMV U1 replication in tobacco BY2 protoplast at 50 nM by local lesion assay using Chenopodium quinoa leaves; format: functional, organism-based; how it was run: as §2
Sindbis virus [9] = assay: Decrease in Sindbis virus XJ160 accumulation in BHK21 cells […] by ELISA; format: functional, organism-based; settings: XJ160, BHK-21
How it was run: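 BHK-21 cells inoculated with SINV XJ-160 premixed with compound (MOI 0.01, 15-min pretreatment, 1-h adsorption). Virus accumulation measured by ELISA as blank-subtracted OD₄₅₀, averaged over nine repeats per concentration.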

Measles morbillivirus = assay: Antiviral activity against measles virus in Veto cells assessed as inhibition of virus-induced cytopathogenicity; format: functional, organism-based; how it was run: as §1
Influenza A virus = assay: Antiviral activity against influenza A virus in Madin-Darby kidney cells assessed as inhibition of virus-induced cytopathogenicity; format: functional, organism-based
How it was run: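 Influenza A virus was tested on Madin–Darby canine kidney cells seeded at 2 × 10⁵ per well 24 h before use. Infection used the dose causing 100% CPE at 3 dpi. Compound was premixed with virus at final 100–0 nM (8 levels). Uninfected and virus-only controls were included per plate. Read-out was 50% inhibition of cytopathogenicity.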

[10] = system: Eastern equine encephalitis virus; assay: Antiviral activity against Eastern equine encephalitis virus in BHK21 cells assessed as inhibition of virus-induced cytopathogenicity; format: functional, organism-based; settings: BHK-21
Tobacco mosaic virus [11] = assay: Inhibition of TMV U1 multiplication in tobacco BY2 protoplast at 30 nM assessed as local lesion size on Chenopodium quinoa leaves by local lesion assay; format: functional
Tobacco mosaic virus [12] = assay: Inhibition of TMV U1 replication in tobacco BY2 protoplast by local lesion assay using Chenopodium quinoa leaves; format: functional, organism-based; how it was run: as §2
[13] = system: Japanese encephalitis virus; assay: Antiviral activity against Japanese encephalitis virus in C6 cells assessed as inhibition of virus-induced cytopathogenicity; format: functional, organism-based
Sindbis virus [14] = assay: Reduction of Sindbis virus infection-induced mortality rate in newborn BALB/c mouse assessed as long term survivors at 50 mg/kg; format: functional
How it was run: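 Newborn BALB/c mice, 2–3 days old, ≈2 g, were inoculated intracerebrally with 20 μl medium holding 100 × LD50 SINV. Compound (20 μl, 5, 50 or 100 mg/kg BW) was mixed into the inoculum. There were 11 mice per group, counted at 3–7 days. Virus-alone and compound-alone controls were included.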

Tobacco mosaic virus [15] = assay: Inhibition of coat protein sgRNA accumulation in TMV U1 infected Nicotiana tabacum cv K326 plant leaves at 50 nM by Northern blot; format: functional, organism-based
How it was run: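 N. tabacum cv. K326 leaves inoculated with TMV with or without 50 nM compound; inoculated and upper uninoculated leaves collected at 5 dpi. TRIzol total RNA probed with CP gene sequence by Northern blot, 28S rRNA as loading control.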

Sindbis virus [16] = assay: Decrease in 26S sgRNA level in Sindbis virus XJ160 infected BHK21 cells after 24 hrs postinfection; format: functional, organism-based; settings: BHK-21
Tobacco mosaic virus [17] = assay: Antiviral activity against TMV U1 infected Nicotiana tabacum cv K326 plant leaves assessed as inhibition of systemic virus infection; format: functional, organism-based
Tobacco mosaic virus [18] = assay: Inhibition of TMV U1 multiplication in tobacco BY2 protoplast at 20 nM assessed as local lesion size on Chenopodium quinoa leaves by local lesion assay; format: functional
unidentified adenovirus = assay: Antiviral activity against adenovirus in 983A cells assessed as inhibition of virus-induced cytopathogenicity; format: functional, organism-based; how it was run: as §1
Tobacco mosaic virus [19] = assay: Inhibition of TMV U1 multiplication in tobacco BY2 protoplast at 40 nM assessed as local lesion size on Chenopodium quinoa leaves by local lesion assay; format: functional
Tobacco mosaic virus [20] = assay: Inhibition of TMV U1 multiplication in tobacco BY2 protoplast at 20 nM assessed as inhibition of local lesions on Chenopodium quinoa leaves by local lesion assay after 3 days postinfection; format: functional; settings: U1, 72 h; how it was run: as §2
Tobacco mosaic virus [21] = assay: Inhibition of TMV U1 multiplication in tobacco BY2 protoplast at 30 nM assessed as inhibition of local lesions on Chenopodium quinoa leaves by local lesion assay after 3 days postinfection; format: functional; settings: U1, 72 h; how it was run: as §2
Hepatitis C virus = assay: Antiviral activity against HCV in human H9 cells assessed as inhibition of virus-induced cytopathogenicity; format: functional, organism-based, Hepacivirus hominis
Tobacco mosaic virus [22] = assay: Inhibition of TMV U1 multiplication in tobacco BY2 protoplast at 10 nM assessed as inhibition of local lesions on Chenopodium quinoa leaves by local lesion assay after 3 days postinfection; format: functional; settings: U1, 72 h; how it was run: as §2
Tobacco mosaic virus [23] = assay: Inhibition of TMV U1 multiplication in tobacco BY2 protoplast at 50 nM assessed as local lesion size on Chenopodium quinoa leaves by local lesion assay; format: functional
Tobacco mosaic virus [24] = assay: Decrease in TMV U1 coat protein level in TMV infected tobacco BY2 protoplast at 50 nM by Western blot analysis; format: functional, organism-based
How it was run: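 BY-2 protoplasts (5 ml, 1.5 × 10⁶/ml) infected with TMV pretreated with compound; total protein extracted and coat protein detected by Western blot.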

SMILES: CO[C@@H]1C[C@H](O[C@H]2CC[C@@]3(C)C(=CC[C@H]4C(=O)OC5CO[C@]6(C)OC=C(CC[C@@H]43)[C@H]56)C2)O[C@H](C)[C@H]1O[C@H]1C[C@H](O)[C@H](O[C@@H]2C[C@@H](OC)[C@H](O[C@@H]3O[C@H](CO)[C@@H](O[C@@H]4O[C@H](CO)[C@@H](O)[C@H](O)[C@H]4O)[C@H](O)[C@H]3O)[C@@H](C)O2)[C@@H](C)O1 (stereo partly drawn) [PANICULATUMOSIDE C]
- Activity [1]: Non-toxic
- Activity (Tobacco mosaic virus [2]): Active
- Activity (Sindbis virus [3]): Dose-dependent effect
- selectivity ratio [4]: 11000
- pEC50 [5]: < 4.60
- inhibition at 0.04 µM (Tobacco mosaic virus [6]): 93%
- Activity (Tobacco mosaic virus [7]): Dose-dependent effect
- Activity (Tobacco mosaic virus [8]): Active
- pEC50 (Sindbis virus [9]): 8.82
- pEC50 (Measles morbillivirus): < 4.60
- pEC50 (Influenza A virus): < 4.70
- pEC50 [10]: 8.70
- Activity (Tobacco mosaic virus [11]): 1.1 mm
- pIC50 (Tobacco mosaic virus [12]): 7.60
- pEC50 [13]: < 4.60
- Activity (Sindbis virus [14]): 54%
- Activity (Tobacco mosaic virus [15]): Active
- Activity (Sindbis virus [16]): Active
- Activity (Tobacco mosaic virus [17]): Active
- Activity (Tobacco mosaic virus [18]): 1.6 mm
- pEC50 (unidentified adenovirus): < 4.60
- Activity (Tobacco mosaic virus [19]): 1 mm
- inhibition at 0.02 µM (Tobacco mosaic virus [20]): 40%
- inhibition at 0.03 µM (Tobacco mosaic virus [21]): 72%
- pEC50 (Hepatitis C virus): < 4.60
- inhibition at 0.01 µM (Tobacco mosaic virus [22]): 19%
- Activity (Tobacco mosaic virus [23]): 0 mm
- Activity (Tobacco mosaic virus [24]): Active

Source: ChEMBL document CHEMBL1156462, “Seco-pregnane steroids target the subgenomic RNA of alphavirus-like RNA viruses” (Proc Natl Acad Sci U S A, 2007)
